Measured values pooled from the literature.
Each line is one published result; the experiments were not run side by side.
Organism: Pseudomonas aeruginosa

O=C(Cc1ccccc1)Sc1cccccc1=O
MIC80 (microbial growth, broth dilution; ATCC27853): > 71.4 µM

COc1c(C)c(OC(=O)c2ccccc2)c(C)c(O)c1C(=O)/C=C/c1ccccc1
MBC (microbial killing, broth dilution; ATCC27853): > 5000 µg/mL

CC[C@H]1OC(=O)[C@H](C)[C@@H](O[C@H]2C[C@@](C)(OC)[C@@H](O)[C@H](C)O2)[C@H](C)[C@@H](O[C@@H]2O[C@H](C)C[C@H](N(C)C)[C@H]2O)[C@](C)(O)C[C@@H](C)/C(=N\OCOCCOC)[C@H](C)[C@@H](O)[C@]1(C)O
inhibition zone (microbial growth, disc diffusion; ATCC9721; 20000 µg/mL, 24 h): 19 mm

CCn1cc(C(=O)O)c(=O)c2cc(F)c(N3CCNCC3)cc21
MBC (microbial killing, broth dilution; ATCC9027): 2 µM

CCCC(=O)Oc1c(C)c(O)c(C(=O)/C=C/c2ccccc2)c(OC)c1C
MBC (microbial killing, broth dilution; ATCC27853): > 5000 µg/mL

CC(C)c1cccc(=O)c(O)c1
MIC80 (microbial growth, broth dilution; ATCC27853): > 71.4 µM

COc1cc(C=Cc2cc(-c3ccccc3)nc(O)n2)ccc1O
inhibition zone (microbial growth, disc diffusion; ATCC27853; 500 µg/mL): 14.3 mm

O=C(Sc1cccccc1=O)c1ccc(C(F)(F)F)cc1
MIC80 (microbial growth, broth dilution; ATCC27853): > 71.4 µM

CC(C)Oc1c(NC(=O)c2ccc(NC(=O)[C@H](CC(N)=O)NC(=O)c3ccc(NC(=O)c4cc(C#N)cn4C)cc3)cc2)ccc(C(=O)Nc2ccc(C(=O)O)cc2)c1O
MIC (microbial growth; PA14): > 64 µg/mL

C=CCOc1c(C)c(O)c(C(=O)/C=C/c2ccccc2)c(OC)c1C
MBC (microbial killing, broth dilution; ATCC27853): > 5000 µg/mL

C=CCCCCCCCCCCCC(O)CC(O)CO (stereo not shown)
IC50 (microbial growth, broth dilution; ATCC27853): > 200 µg/mL

CC1(C)S[C@@H]2[C@H](NC(=O)[C@H](N)c3ccccc3)C(=O)N2[C@H]1C(=O)O
inhibition zone (microbial growth, well diffusion; PAO1; 200 µM): 8 mm

CC(C)Oc1c(NC(=O)c2ccc(NC(=O)[C@H](CC(N)=O)NC(=O)c3ccc(NC(=O)c4ccccc4)cc3)cc2)ccc(C(=O)Nc2ccc(C(=O)O)cc2)c1O
MIC (microbial growth; PA14): > 64 µg/mL

O=c1[nH]cc(F)c(=O)[nH]1
MBC (microbial killing, broth dilution; 48 h): 8 µg/mL

CC1(C)S[C@@H]2[C@H](NC(=O)[C@H](N)c3ccc(O)cc3)C(=O)N2[C@H]1C(=O)O
inhibition zone (microbial growth, disc diffusion; ATCC27853; 500 µg/mL): 13.8 mm

CC(C)COc1c(NC(=O)c2ccc(NC(=O)[C@H](CC(N)=O)NC(=O)c3ccc(NC(=O)c4ccc(C#N)cc4)cc3)cc2)ccc(C(=O)Nc2ccc(C(=O)O)cc2)c1O
MIC (microbial growth; PA14): > 64 µg/mL

O=C(Sc1cccccc1=O)c1ccccc1C(F)(F)F
MIC80 (microbial growth, broth dilution; ATCC27853): > 71.4 µM

CC(C)Oc1c(NC(=O)c2ccc(NC(=O)[C@H](CC(N)=O)NC(=O)c3ccc(CCNC(=O)c4ccc(C#N)cc4)cc3)cc2)ccc(C(=O)Nc2ccc(C(=O)O)cc2)c1O
MIC (microbial growth; PA14): > 64 µg/mL

COc1cc(C=Cc2cc(-c3ccc(N(C)C)cc3)nc(O)n2)ccc1O
inhibition zone (microbial growth, disc diffusion; ATCC27853; 250 µg/mL): 7 mm

C#CCCCCCCCCC=CCC(O)CC(O)CO (stereo not shown)
IC50 (microbial growth, broth dilution; ATCC27853): > 200 µg/mL

COc1c(C)c(OS(=O)(=O)c2ccc3ccccc3c2)c(C)c(OS(=O)(=O)c2ccc3ccccc3c2)c1C(=O)/C=C/c1ccccc1
inhibition zone (microbial growth, well diffusion; ATCC27853; 5 µg/mL): 14 mm

CC(C)CC1NC(=O)C(C(=O)NC(C(=O)NC2C(=O)N3C2SC(C)(C)C3C(=O)O)c2ccccc2)=C1O (stereo not shown)
inhibition zone (microbial growth, well diffusion; PAO1; 200 µM): 11.7 mm

CC(C)c1ccc(O)c(=O)cc1
MIC80 (microbial growth, broth dilution; ATCC27853): > 71.4 µM

COc1c(C)c(OS(=O)(=O)c2ccc3ccccc3c2)c(C)c(O)c1C(=O)/C=C/c1ccccc1
MBC (microbial killing, broth dilution; ATCC27853): > 5000 µg/mL

COc1cc(C=CC(=O)CC(c2ccc([N+](=O)[O-])cc2)n2ccnc2)ccc1O (stereo not shown)
inhibition zone (microbial growth, disc diffusion; ATCC27853; 500 µg/mL): 7.67 mm

CCN1CCN(C(=O)N[C@@H](C(=O)N[C@@H]2C(=O)N3[C@@H]2SC(C)(C)[C@@H]3C(=O)O)c2ccccc2)C(=O)C1=O
inhibition zone (microbial growth, well diffusion; PAO1; 200 µM): 19 mm

COc1c(C)c(OC(=O)c2ccc(C)cc2)c(C)c(O)c1C(=O)/C=C/c1ccccc1
MBC (microbial killing, broth dilution; ATCC27853): > 5000 µg/mL

CC1(C)SC2C(NC(=O)C(NC(=O)C3=C(O)C4(CC4)NC3=O)c3ccccc3)C(=O)N2C1C(=O)O (stereo not shown)
inhibition zone (microbial growth, well diffusion; PAO1; 200 µM): 12 mm

Cc1cc(N)c2ccccc2[n+]1CCCCCCCCCC[n+]1c(C)cc(N)c2ccccc21
inhibition zone (microbial growth, disc diffusion; 50 µg/disc): 0 mm

CN1CC(O)=C(C(=O)NC(C(=O)NC2C(=O)N3C2SC(C)(C)C3C(=O)O)c2ccccc2)C1=O (stereo not shown)
inhibition zone (microbial growth, well diffusion; PAO1; 200 µM): 12.3 mm

COc1c(C)c(OC)c(C(=O)/C=C/c2ccccc2)c(OC)c1C
MBC (microbial killing, broth dilution; ATCC27853): > 5000 µg/mL

CC(C)Oc1c(NC(=O)c2ccc(NC(=O)[C@H](CC(N)=O)NC(=O)c3ccc(NC(=O)c4ccc(C5(C(F)(F)F)N=N5)cc4)cc3)cc2)ccc(C(=O)Nc2ccc(C(=O)O)cc2)c1O
MIC (microbial growth; PA14): > 64 µg/mL

COc1cc(C=CC(=O)CC(c2ccc(N(C)C)cc2)n2ccnc2)ccc1O (stereo not shown)
inhibition zone (microbial growth, disc diffusion; ATCC27853; 250 µg/mL): 7.66 mm

COc1c(C)c(OC(C)=O)c(C)c(OC(C)=O)c1C(=O)/C=C/c1ccccc1
MBC (microbial killing, broth dilution; ATCC27853): > 5000 µg/mL
